Read-outs that look alike come from different tables or passages of the source. Ends that are not written are not given here.
B1: recombinant human S100 calcium binding protein S100A8 (untagged) (natural protein, UniProt P05109 1-93, looked up)
chain: MLTELEKALNSIIDVYHKYSLIKGNFHAVYRDDLKKLLETECPQYIRKKGADVWFKELDINTDGAVNFQEFLILVIKMGVAAHKKSHEESHKE
B2: cationic antimicrobial protein of 37 kDa (CAP37) (natural protein, human, UniProt P20160 27-248, looked up)
chain: IVGGRKARPRQFPFLASIQNQGRHFCGGALIHARFVMTAASCFQSQNPGVSTVVLGAYDLRRRERQSRQTFSISSMSENGYDPQQNLNDLMLLQLDREANLTSSVTILPLPLQNATVEAGTRCQVAGWGSQRSGGRLSRFPRFVNVTVTPEDQCRPNNVCTGVLTRRGGICNGDGGTPLVCEGLAHGVASFSLGPCGRGPDFFTRVALFRDWIDGVLNNPGP

Tests used:
[1] = molecular target: T1, CAP37-derived peptide 120-146 WH (human); assay: ELISA
T1 sequence (P20160 146-172 with Q131W R132H, looked up): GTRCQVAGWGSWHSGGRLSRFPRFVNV

[2] = molecular target: CAP37-derived peptide 120-146 WH 5RMP (human); assay: ELISA
[3] = molecular target: T2, CAP37-derived peptide 20-44 (human); assay: ELISA
T2 sequence (P20160 46-70, looked up): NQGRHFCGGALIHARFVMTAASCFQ

[4] = molecular target: CAP37-derived peptide 20-44 5RMP (human); assay: ELISA
TLR4/MD-2 complex = TLR4/MD-2 complex (Homo sapiens, UniProt O00206+Q9Y6Y9); assay: ELISA binding of His-tagged TLR4/MD-2 complex to coated proteins/peptides; conditions: for Binding of TLR4/MD-2 to coated protein/peptide (in words): ELISA, TLR4/MD-2 at 10 nM, compared with BSA
Summary of the method: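 ELISA against coated protein or peptide at 5 µg/ml (PBS pH 7.4; 2 h RT, then 4°C overnight), blocked with 3% BSA/PBST. Recombinant human TLR4/MD-2 complex, both chains His-tagged, 0–100 nM in PBST/0.1% BSA, 70 min at 37°C. Probed with anti-His mAb 1.0 µg/ml, then peroxidase secondary; OD 492 nm. 0-nM values subtracted; Kd derived; compared with BSA. Mean ± SEM, three independent experiments.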

[5] = molecular target: T3, recombinant human TLR4/myeloid differentiation factor 2 (MD-2) complex (human, UniProt O00206 24-631; Q9Y6Y9 19-160); assay: ELISA
TLR4 = TLR4 (Homo sapiens, UniProt O00206); assay: HEK-Blue hTLR4 stimulation assay; assay type: cell-based; conditions: HEK-hTLR4 cells
Summary of the method: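 HEK-Blue hTLR4 cells (human TLR4, MD-2, CD14, NF-κB/AP-1-driven SEAP), passages 3–15, detached with warm PBS and suspended serum-free at 1.4 × 10^5 cells/ml. Test compound in nuclease-free water at final 10 nM–100 µM; 24 h, 37°C, 5% CO2. SEAP read with Quanti-Blue, 3 h, OD 630 nm, normalised to BCA protein. Untreated background subtracted; expressed as % of 50-nM S100A9. Three experiments in triplicate.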

[6] = system: TLR4 activation by S100A9; assay: HEK-Blue hTLR4 assay, effect on activation of TLR4 by 10-nM S100A9; assay type: cell-based, human
S100A8 = assay: ELISA binding of CAP37 to S100A8; parameters: species or system human; conditions: data not shown
[7] = molecular target: T3, recombinant human TLR4/myeloid …; assay: ELISA; remark: listed apart in the source
[8] = molecular target: T1, CAP37-derived peptide 120-146 WH (human); assay: ELISA; remark: listed apart in the source
[9] = molecular target: CAP37-derived peptide 120-146 WH 5RMP (human); assay: ELISA; remark: listed apart in the source
[10] = molecular target: T2, CAP37-derived peptide 20-44 (human); assay: ELISA; remark: listed apart in the source
[11] = molecular target: CAP37-derived peptide 20-44 5RMP (human); assay: ELISA; remark: listed apart in the source
[12] = molecular target: B1; assay: ELISA
[13] = molecular target: B2; assay: ELISA

Chain of TLR4/MD-2 complex (O00206 24-631 limits assumed): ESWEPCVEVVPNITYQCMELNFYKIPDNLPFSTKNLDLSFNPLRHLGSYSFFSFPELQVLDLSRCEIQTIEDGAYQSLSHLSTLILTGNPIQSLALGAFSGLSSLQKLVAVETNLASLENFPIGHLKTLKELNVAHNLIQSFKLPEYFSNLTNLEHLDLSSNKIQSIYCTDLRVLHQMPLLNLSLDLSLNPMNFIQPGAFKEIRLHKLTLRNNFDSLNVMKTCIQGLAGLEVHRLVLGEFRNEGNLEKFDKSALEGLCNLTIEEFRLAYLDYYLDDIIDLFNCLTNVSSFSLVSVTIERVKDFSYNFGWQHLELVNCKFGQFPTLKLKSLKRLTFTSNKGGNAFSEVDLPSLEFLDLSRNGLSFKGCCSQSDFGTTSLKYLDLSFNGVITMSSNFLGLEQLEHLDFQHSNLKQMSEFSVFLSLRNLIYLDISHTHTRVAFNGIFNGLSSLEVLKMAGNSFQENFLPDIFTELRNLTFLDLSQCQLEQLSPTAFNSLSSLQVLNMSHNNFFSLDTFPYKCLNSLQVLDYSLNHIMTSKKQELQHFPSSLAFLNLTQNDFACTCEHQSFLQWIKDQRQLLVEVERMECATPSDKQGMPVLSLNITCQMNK
Chain of TLR4/MD-2 complex (Q9Y6Y9 17-160 partner limits assumed): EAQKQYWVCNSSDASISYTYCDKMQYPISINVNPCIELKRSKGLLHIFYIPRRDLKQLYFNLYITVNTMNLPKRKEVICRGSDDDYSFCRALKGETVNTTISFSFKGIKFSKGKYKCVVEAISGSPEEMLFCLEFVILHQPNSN
Chain of TLR4 (O00206 24-839): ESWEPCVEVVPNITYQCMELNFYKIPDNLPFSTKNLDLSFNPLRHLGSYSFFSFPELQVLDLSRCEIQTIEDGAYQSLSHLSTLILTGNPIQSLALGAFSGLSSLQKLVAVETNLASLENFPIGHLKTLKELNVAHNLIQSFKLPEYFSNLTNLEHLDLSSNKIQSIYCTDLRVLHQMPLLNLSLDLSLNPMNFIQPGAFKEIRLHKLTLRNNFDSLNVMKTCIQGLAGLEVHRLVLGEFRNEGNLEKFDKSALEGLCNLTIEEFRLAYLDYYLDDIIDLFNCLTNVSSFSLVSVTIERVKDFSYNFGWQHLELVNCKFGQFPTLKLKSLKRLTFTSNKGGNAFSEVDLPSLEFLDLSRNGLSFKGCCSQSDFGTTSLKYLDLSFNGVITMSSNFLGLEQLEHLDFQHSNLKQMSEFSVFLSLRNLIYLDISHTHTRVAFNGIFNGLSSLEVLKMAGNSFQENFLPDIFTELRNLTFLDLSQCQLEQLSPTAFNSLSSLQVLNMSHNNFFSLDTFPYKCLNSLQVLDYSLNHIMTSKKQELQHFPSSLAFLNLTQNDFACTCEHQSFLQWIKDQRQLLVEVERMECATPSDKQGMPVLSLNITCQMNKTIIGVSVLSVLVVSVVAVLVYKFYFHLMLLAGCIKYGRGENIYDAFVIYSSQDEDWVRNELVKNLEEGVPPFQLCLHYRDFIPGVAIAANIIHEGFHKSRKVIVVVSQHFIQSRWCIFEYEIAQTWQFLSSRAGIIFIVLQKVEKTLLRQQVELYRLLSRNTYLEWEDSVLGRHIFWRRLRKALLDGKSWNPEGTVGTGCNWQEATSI
Chain of TLR4 (Q9Y6Y9 17-160 partner limits assumed): as the sequence (Q9Y6Y9 17-160 partner limits assumed) above
T3 sequence (O00206 24-631, chain 1 of 2): as the sequence (O00206 24-631 limits assumed) above
T3 sequence (Q9Y6Y9 19-160, chain 2 of 2): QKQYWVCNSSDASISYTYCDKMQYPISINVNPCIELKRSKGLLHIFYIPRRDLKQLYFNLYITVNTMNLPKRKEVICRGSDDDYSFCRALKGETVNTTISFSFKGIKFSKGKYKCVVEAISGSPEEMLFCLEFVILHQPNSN

“recombinant human TLR4/myeloid differentiation factor 2 (MD-2) complex (from UniProt O00206 24-631; Q9Y6Y9 19-160)” was tested, and the Kd [1] was 229 nM, the Kd [2] was 18.9 nM and the Kd [3] was 90.6 nM. It also gave a Kd [4] of 270 nM.

“CG: cathepsin G purified from human neutrophils” was tested, and the “Binding of TLR4/MD-2 to coated protein/peptide (in words)” value (TLR4/MD-2 complex) was “did not significantly interact”.

In the case of LDREANLTSSVTILPLPLQNATVEAGTR [95-122], the “Binding of TLR4/MD-2 to coated protein/peptide (in words)” value (TLR4/MD-2 complex) is reported as “only minimal interaction”.

In the case of “NE: neutrophil elastase purified from human neutrophils”, the “Binding of TLR4/MD-2 to coated protein/peptide (in words)” value (TLR4/MD-2 complex) is reported as “did not significantly interact”.

B1: binds [5].

In the case of B2, the “Binding of TLR4/MD-2 to coated protein/peptide (in words)” value (TLR4/MD-2 complex) is reported as “low, but specific, interaction”, the “Fold lower affinity for TLR4 than for S100A9” value (TLR4/MD-2 complex; Kd 98 nM versus Kd 9.2 nM) is reported as roughly 10 fold and the “Fold higher concentration at which TLR4 activation begins, versus S100A9” value (TLR4) is reported as “approximately 100 fold”. The “Concentration at which activation of TLR4 begins” value (TLR4; 24 h, SEAP) was 100 nM, the “Decrease of TLR4 activation by S100A9” value ([6]; CAP37 0.01 nM preincubated 1 hour with 10-nM S100A9, from 50% to 30%) was roughly 20% and the “Decrease of TLR4 activation by S100A9” value ([6]; CAP37 10 nM preincubated 1 hour with 10-nM S100A9) was 10%. The “Decrease of TLR4 activation by S100A9” value ([6]; CAP37 1 µM preincubated 1 hour with 10-nM S100A9) was “no decrease”, the “Interaction between CAP37 and S100A8 (in words)” value (S100A8) was “specific, but low, interaction” and the Kd [7] was 98 nM.

B3: recombinant human S100 calcium-binding protein A9 (S100A9), C-terminus 8-His tag (natural protein, UniProt P06702 1-114, looked up)
chain: MTCKMSQLERNIETIINTFHQYSVKLGHPDTLNQGEFKELVRKDLQNFLKKENKNEKVIEHIMEDLDTNADKQLSFEEFIMLMARLTWASHEKMHEGDEGPGHHHKPGLGEGTP
For B3, the Kd [8] was 37.3 nM, the Kd [9] was 22.3 nM and the Kd [10] was 43.8 nM. The Kd [11] was 23.5 nM, the “binding at 10 nM S100A9 relative to its binding to CAP37” value [12] was 2 fold and the Kd [13] was 9.2 nM.

— PMC7401491 (Investigative Ophthalmology & Visual Science, 2020)
